Measured values of several laboratories.
Protocols differ between the studies behind these lines.
Target: Dual specificity tyrosine-phosphorylation-regulated kinase 1A (DYRK1A, Homo sapiens, UniProt Q13627)
Method: competition with immobilised ligand

| Compound | effect on | concentration | remaining binding |
| --- | --- | --- | --- |
| c1cncc(-c2cccc(Nc3nccc(NC4CCCCC4)n3)c2)c1 | binding | 10 µM | 26% |
| COc1cnc(Nc2cccc(S(N)(=O)=O)c2)nc1N1CCN(c2ccccc2)C(=O)C1 | binding | 1 µM | 91% |
| C=CC(=O)N1CCC(C(=O)NCC(=O)N2CCN(c3nc(-c4cnc(N)nc4C(F)F)nc(N4CCOCC4)n3)CC2)CC1 | binding | 1 µM | 94% |
| O=C(NC[C@@H]1[C@H]2CN(C(=O)OCc3cc(C(F)(F)F)cc(C(F)(F)F)c3)C[C@@H]12)c1ccc2[nH]nnc2c1 | cell-free assay | 1 µM | 86% |
| O=C(c1ccc(Nc2ncc(Cl)c(-c3ccc(Cl)s3)n2)cc1)N1CCC(N2CCCC2)CC1 | binding | 1 µM | 1.8% |
| Cc1noc([C@H]2C[C@@H](c3ccc(C(F)(F)F)cc3)CN(C(=O)N3CCS(=O)(=O)C3)C2)n1 | cell-free assay | 1 µM | 100% |
| O=C(NCC1CCOCC1)c1n[nH]cc1NC(=O)c1c(F)cccc1F | binding | 1 µM | 0.4% |
| CN([C@@H]1CCc2c(CC(=O)O)c3ccccc3n2C1)S(=O)(=O)c1ccc(F)cc1 | cell-free assay | 1 µM | 69% |
| COc1cnc(Nc2cccc(S(N)(=O)=O)c2)nc1N1CCN(c2ccccc2)CC1 | binding | 1 µM | 76% |
| O=C(NCCCN1CCOCC1)c1ccc(Nc2nccc(-c3cc4ccccc4s3)n2)cc1 | binding | 1 µM | 41% |
| CCN1CCN(Cc2ccc(C(=O)Nc3ccc(C)c(Oc4ccc5c(c4)CC(=O)N5)c3)cc2C(F)(F)F)CC1 | binding | 1 µM | 96% |
| Cc1cnc(Nc2ccc(C(=O)N3CCC(N4CCCC4)CC3)cc2)nc1-c1cc2ccccc2s1 | binding | 1 µM | 19% |
| CCOCCn1cc(C(=O)Nc2ccc(-n3nc(-c4cccnc4)cc3C(F)(F)F)cn2)ccc1=O | cell-free assay | 1 µM | 77% |
